Bioassay records: PubChem, several laboratories
Hits are enriched below; roughly 1.4% of the tested compounds scored in any of these assays.
NR2E3 ag-1 – agonists of human NR2E3 nuclear receptor | inhibition of corepressor binding, % at 3.98 µM | Q9Y5X4 | CHO-S Gal4-NCOR/VP16-NR2E3 two-hybrid, luciferase | 360,000 compounds, 0.35% hits;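 active = inhibition above the mean of all tested compounds plus 3 SD, cut at about 70% in these data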;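 note: 0% = DMSO with NR2E3 transfected cells and 100% = cells lacking NR2E3 construct; higher means lower luciferase signal from less NR2E3 corepressor binding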
Rev-erbA mod – Rev-erb alpha (human) modulation; Rev-erbα–FITC-DNA binding, fluorescence polarization, 90 min; P20393; activity, % at 10 µM; 370,000 compounds, 0.79% hits; AID 1259318;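 active = activity above about 14%, limit read from the data; passing the limit was not always enough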;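 note: 0% = DMSO wells with 35 nM protein and 100% = DMSO wells with 750 nM protein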
Target sequence (P20393 whole entry, looked up): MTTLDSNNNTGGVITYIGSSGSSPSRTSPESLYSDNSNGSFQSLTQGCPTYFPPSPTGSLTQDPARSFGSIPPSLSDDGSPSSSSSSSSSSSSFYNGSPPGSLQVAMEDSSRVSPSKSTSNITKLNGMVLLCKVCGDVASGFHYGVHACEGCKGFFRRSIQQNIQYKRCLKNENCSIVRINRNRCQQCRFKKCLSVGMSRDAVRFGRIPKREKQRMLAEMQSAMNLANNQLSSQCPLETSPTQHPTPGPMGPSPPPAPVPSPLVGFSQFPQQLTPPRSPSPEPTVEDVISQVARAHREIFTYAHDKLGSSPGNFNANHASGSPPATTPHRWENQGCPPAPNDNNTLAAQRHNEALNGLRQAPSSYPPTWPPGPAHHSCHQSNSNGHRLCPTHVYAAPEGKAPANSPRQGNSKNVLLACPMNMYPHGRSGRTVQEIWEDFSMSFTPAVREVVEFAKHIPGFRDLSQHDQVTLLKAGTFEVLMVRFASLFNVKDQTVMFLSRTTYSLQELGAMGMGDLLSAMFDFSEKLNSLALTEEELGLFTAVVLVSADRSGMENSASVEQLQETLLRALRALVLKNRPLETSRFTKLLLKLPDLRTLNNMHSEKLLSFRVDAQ
NR2E3 ag-2 – activates human photoreceptor nuclear receptor NR2E3. Q9Y5X4. GST-NR2E3/biotin-RetCOR TR-FRET, 1536-well. inhibition of corepressor binding, % at 4.78 µM. AID 2300. 320,000 compounds, 0.12% hits;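 active = percent inhibition above the cutoff of mean plus 3 SD of all tested compounds, set per screening campaign, cut at about 20% in these data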;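 note: 0% = DMSO wells and 100% = biotin wells as full block of FRET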
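Format: 1536-well format; test system: GST-NR2E3 and biotin-RetCOR proteins; read-out basis: percent inhibition of TR-FRET ratio; timing: 5 h incubation at 4 °C; detection: time-resolved FRET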
PG9 Ab binder – small molecules binding HIV-1 gp120 antibody PG9; TR-FRET gp120-PG9 antibody binding; inhibition, % at 6.7 µM; 360,000 compounds, 0.43% hits; AID 624416; in the data active = inhibition above about 8.5%
NR2E3 ag confirm – NR2E3 agonism confirmed in two-hybrid assay | shares compounds with NR2E3 ag-1 | CHO-S mammalian two-hybrid NR2E3-NCOR, luciferase luminescence | inhibition, % at 3.98 µM | 2,300 compounds, 51% hits;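 active = average inhibition above a cutoff equal to the mean inhibition of all tested compounds plus one SD, cut at about 70% in these data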;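 note: 0% = DMSO in NR2E3 cells and 100% = DMSO in cells lacking NR2E3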
GAL4-VP16 luc – reduces GAL4-VP16 reporter signal in NR2E3 counterscreen; CHO-S GAL4-VP16 luciferase reporter, luminescence; inhibition, % at 3.98 µM; 2,300 compounds, 29% hits; shares compounds with NR2E3 ag-1; AID 624379;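 active = mean inhibition above a cutoff equal to the average over all tested compounds plus one standard deviation, cut at about 70% in these data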;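 note: luciferase from a UAS reporter driven by GAL4-VP16 transactivation; 0% = DMSO with VP16-transfected cells and 100% = DMSO with cells lacking VP16; higher means less reporter light so more repression of VP16 activity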
Starred values were filed as active, the others as inactive; / = not tested or not shown.

SMILES | NR2E3 ag-1 | Rev-erbA mod | NR2E3 ag-2 | PG9 Ab binder | NR2E3 ag confirm | GAL4-VP16 luc
COc1ccc(CNC(=O)c2[nH]c(C(F)(F)F)nc2-c2ccccc2)cc1OC | 13 | 3 | / | 1 | / | /
CCOC(=O)C(NC(=O)c1ccccc1)C(C)(C)SCc1ccccc1 (stereo not drawn) | -33 | -11 | / | 0 | / | /
CCN(CC)C(=O)CC[C@@H]1CC[C@]2(CCCN(C(=O)c3ccco3)C2)O1 | / | 1 | / | / | / | /
Cc1c(N/N=C(\C#N)C(=O)c2ccc(Cl)cc2)c(=O)n(-c2ccccc2)n1C | 17 | 12 | 1 | 1 | / | /
CN(CCO)C1CN(Cc2cn(Cc3ccccc3C(F)(F)F)nn2)S(=O)(=O)C1 (stereo not drawn) | / | -10 | / | / | / | /
CCOc1ccc(C(=O)Nc2cnn(Cc3ccc(Cl)c(Cl)c3)c2)cc1 | 66 | 6 | -3 | 1 | 70 | 19
CC[C@@H]1CCC[C@@H](O)[C@@H](C)C(=O)O[C@H](C)[C@@H](C)C/C=C(C)/C(OC)=C\C(=O)N(C)C([C@@H](C)CC)C(=O)N(C)[C@@H](C(C)C)C(=O)N(C)[C@@H](COC)C(=O)N2CCC[C@H]2C(=O)N(C)[C@@H](C(C)C)C(=O)N2CCC[C@H]2C(=O)O1 (stereo partly drawn) | 97* | -4 | / | -1 | 98* | 91*
COC(=O)C1CCCCN1C(=O)c1cc(COc2cccc3cnccc23)on1 (stereo not drawn) | 102* | 1 | 3 | -1 | 95* | 88*
S=C(NCc1ccc(Cl)cc1)Nc1ccccc1 | -23 | 2 | 2 | -3 | / | /
CC(C)NC(=O)C1(C)CN(S(C)(=O)=O)CC(=O)N1Cc1cccc(F)c1 (stereo not drawn) | / | 4 | / | -1 | / | /
COc1ccccc1-c1nc2c3ccccc3nc(=S)n2[nH]1 | 23 | 3 | -2 | -2 | / | /
Cc1ccccc1C(=O)N(C)[C@H]1C[C@H]2c3[nH]c4c(-c5ccccc5)cccc4c3CCN2C[C@H]1[C@H](C)O | / | 2 | / | / | / | /
CN1CCN(c2ccc3c(c2)Oc2ccccc2CN(Cc2cn(Cc4ccc(C(F)(F)F)cc4)nn2)S3(=O)=O)CC1 | / | 2 | / | / | / | /
CCCCCCCCCCCCN1[C@@H](CC(=O)O)c2cc(F)ccc2S1(=O)=O | 95* | 3 | 0 | 1 | 94* | 40
COc1ccc(C2Nc3cccc4cccc(c34)N2)cc1 | -23 | -10 | 5 | -7 | / | /
CC1(C(=O)NCCC#N)CCN1C(=O)c1ccccc1CCc1ccccc1 (stereo not drawn) | -33 | -7 | / | 0 | / | /
N#Cc1c(-c2ccccc2)nc(-c2cccnc2)[nH]c1=O | -12 | -4 | 5 | 4 | / | /
Cc1sc2ncnc(NCC(O)c3ccc([N+](=O)[O-])cc3)c2c1C (stereo not drawn) | 105* | -1 | 7 | 0 | 95* | 76*
Fc1cccc(CNc2ncnc3cc(Cl)ccc23)c1F | 83* | 6 | 0 | -1 | 64 | 53
COc1ccc(/C=N/Nc2cc(C)nc(-n3nc(C)cc3C)n2)cc1 | 94* | -2 | 1 | 0 | 29 | 18
CCCc1nc2c3ccccc3ccn2c1CC(C)(C)C | -43 | -7 | / | 1 | / | /
C/C=C(/C)C(=O)O[C@@H]1[C@H](OC(C)=O)[C@@]2(CO)C(CC1(C)C)C1=CCC3[C@@]4(C)CC[C@H](O[C@@H]5O[C@H](C(=O)O)[C@@H](O[C@@H]6O[C@H](CO)[C@@H](O)[C@H](O)[C@H]6O)[C@H](O)[C@H]5O[C@@H]5O[C@H](CO)[C@@H](O)[C@H](O)[C@H]5O)[C@](C)(CO)C4CC[C@@]3(C)[C@]1(C)C[C@H]2O (stereo partly drawn) | / | 1 | / | / | / | /
Cn1cccc1/C=N/NC(=O)Cc1ccccc1 | -12 | -1 | 2 | 0 | / | /
Cc1ccc(NC(=S)N=Nc2c(O)[nH]c3ccccc23)cc1 | 62 | 1 | 3 | -4 | 25 | 6
COc1ccc(CCn2c(-c3ccccc3)nc3c(c(=O)c4ccccc4n3C)c2=O)cc1 | / | 8 | -1 | 1 | / | /
SMILES | NR2E3 ag-1 | Rev-erbA mod | NR2E3 ag-2 | PG9 Ab binder | NR2E3 ag confirm | GAL4-VP16 luc
COc1ccc2[nH]c3c(N4CCc5ccccc5C4)ncnc3c2c1 | -23 | -4 | -3 | -1 | / | /
CC(C)(C)c1ccc(C#C[C@@H]2C=C[C@@H](O)[C@@H](COC(=O)Nc3ccccc3)O2)cc1 | / | 5 | / | -2 | / | /
COc1ccc(S(=O)(=O)N2CCN(c3ccc(C)cc3C)CC2)cc1OC | 53 | 6 | 0 | -1 | 74* | 57
COc1cc2ncnc(NCc3ccccc3)c2cc1OC | -8 | 3 | 0 | -1 | / | /
O=C(CN1C(=O)C(c2ccc(F)cc2)=NC12CCCC2)Nc1ccc(F)cc1 | 75* | 0 | 5 | -1 | 73* | 54
CC(=O)c1cc(-c2cccc(C#N)c2)c(=O)n2c1CCC2 | / | -1 | / | / | / | /
COc1ccc(CCNc2ncnc3sc(C)cc23)cc1OC | 88* | 5 | / | 0 | 99* | 92*
